Bioassay records deposited in PubChem BioAssay by several laboratories.
Rtt109 HAT inh – C. albicans Rtt109 histone acetyltransferase inhibition | inhibition, % at 34.9 µM | Q5AAJ8 | purified Rtt109/Vps75, ThioGlo CoA-SH fluorescence, 4 h | 0.16% of 330,000 active;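 active means inhibition of at least 50% in every replicate; inconclusive means best replicate reaches 50% inhibition but some replicates fall short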
CSN deneddyl inh – blocks human CSN-mediated cullin deneddylation. 0.38% of 360,000 active. Purified CSN, SCF-Nedd8-OG deneddylation, fluorescence polarization. inhibition, % at 12.5 µM. AID 651999;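 active means pattern-corrected inhibition above about 35%, with an unprinted fluorescence ratio check between 0.5 and 1.5, limit read from the data, passing the limit was not always enough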
Target sequence (Q92905 whole entry, looked up, one chain of several): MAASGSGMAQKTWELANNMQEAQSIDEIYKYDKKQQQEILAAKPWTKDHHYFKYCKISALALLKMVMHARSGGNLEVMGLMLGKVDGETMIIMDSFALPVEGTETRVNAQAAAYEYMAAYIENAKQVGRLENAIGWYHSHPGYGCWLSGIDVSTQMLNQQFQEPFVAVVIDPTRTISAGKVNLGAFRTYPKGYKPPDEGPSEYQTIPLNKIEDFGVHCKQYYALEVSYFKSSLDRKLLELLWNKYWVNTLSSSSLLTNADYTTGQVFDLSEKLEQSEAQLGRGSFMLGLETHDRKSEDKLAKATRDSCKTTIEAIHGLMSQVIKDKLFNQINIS
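Assay system: purified human Csn5 enzyme expressed in HEK293T cells; measure: % inhibition; also added: SCFSkp2-Nedd8OG substrate at 10 nM final; technique: fluorescence polarization; times: reaction 90 min, room temperature; medium: Tris buffer pH 7.5, NaCl, DTT, Tween-20, trehalose, ovalbumin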
TPT1 inh – C. albicans TPT1 enzyme inhibition. recombinant caTPT1, FP RNA substrate dephosphorylation. inhibition, % at 5 µM. 0.81% of 300,000 active. AID 1962;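 active means inhibition above the mean of all tested compounds plus 3 SD, set per screening campaign, cut at about 24% in these data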
HNF4A DNA FP – change in binding of human HNF4 alpha to DNA | P41235 | HNF4a-FITC DNA binding, fluorescence polarization, 1 h | activity change, % at 10 µM | 0.3% of 360,000 active | AID 1224865; in the data active means activity change above about 30%, passing the limit was not always enough
A number is an active result; – = inactive; ? = inconclusive; · = no result shown. Sampled rows, rich in hits. Any-hit rate of the full collection: about 1.2%.

SMILES	Rtt109 HAT inh	CSN deneddyl inh	TPT1 inh	HNF4A DNA FP
C[C@@H]1CN([C@H](C)CO)C(=O)c2cc(-c3ccccc3)cnc2O[C@@H]1CN(C)C(=O)C1CCOCC1	·	–	·	–
O=C(NCc1ccccc1)c1nc(S(=O)(=O)Cc2ccccc2)ncc1Cl	?	–	–	–
CCOc1ccccc1/C=N/NC(=O)c1c(C)nc2ccc(Br)cn12	–	–	–	–
COc1ccc2nc(NC(=O)CN3C(=O)NC4(CCCCC4)C3=O)sc2c1	52	–	–	–
CCOC(=O)c1c(NC(=O)CC2Nc3ccccc3NC2=O)sc(C)c1C (centres undefined)	–	–	–	52.5
CC(C)Cn1c(NCCO)nc2ccccc21	–	–	–	–
COc1ccc(NC(=O)/C(=C\c2ccncc2)NC(=O)c2ccccc2)cc1	–	49.5	–	–
Cc1cc(/C=N/NC(=O)C(O)(c2ccccc2)c2ccccc2)c(C)n1-c1ccc(C(=O)O)cc1	·	–	–	–
COc1ccccc1-c1ccc(/C=C2/C=C(C)OC2=O)o1	–	–	–	–
CC(C(=O)NC1C=CS(=O)(=O)C1)N1C(=O)/C(=C/c2ccc(Cl)cc2)SC1=S (centres undefined)	139	–	–	–
COc1cc(OC)c(NC(=O)c2cc3ccccc3cc2O)cc1Cl	–	–	·	–
Cc1ccccc1NS(=O)(=O)c1nnc(NC(=O)c2ccccc2C)s1	–	–	–	–
Clc1cc(Cl)c2nc(N3CCCC3)sc2c1	–	41	–	–
O=C(CSc1nnc(SCc2ccc(Cl)cc2)s1)N/N=C/c1c[nH]c2ccccc12	–	–	–	112
CC(=O)c1csc(COc2ccccc2)n1	–	–	–	63
CN1CCN(S(=O)(=O)c2cccc(C(=O)N(Cc3ccccc3)c3ccccc3)c2)CC1	56	–	–	–
Cc1ccc(S(C)(=O)=O)cc1C(=O)Nc1ccc(S(=O)(=O)Nc2nccs2)cc1	–	–	·	–
Cc1ccc(C(=O)NCC(=O)OCCOc2ccccc2Cl)cc1	56	–	–	–
O=C(Nc1cccc(-c2nc3ncccc3o2)c1)c1sc2ccccc2c1Cl	–	–	–	43.1
CC(C)C1C(=O)CC(c2ccccc2)NC1c1ccccc1 (centres undefined)	–	–	–	37.7
N#C/C(=C\c1ccc(O)c(O)c1)C(=O)N1CCCC1	–	–	–	–
O=c1cc(-c2ccccc2)nc2c(Cl)cc(Cl)cn12	·	–	·	–
COc1ccc(S(=O)(=O)NCc2cccnc2)cc1Br	–	–	–	129
CCc1cccc(C)c1NC(=O)CSc1nc2ccncc2[nH]1	–	–	–	–
CNS(=O)(=O)c1ccc(CNC[C@H]2O[C@@H](n3ccc(N)nc3=O)[C@H](O)[C@@H]2O)cc1	·	–	·	–
SMILES	Rtt109 HAT inh	CSN deneddyl inh	TPT1 inh	HNF4A DNA FP
O=C1c2ccccc2S(=O)(=O)c2cc(C(=O)N3CCN(c4ccccc4)CC3)ccc21	–	–	–	–
CS(=O)(=O)C1=NSC2=NC(=O)/C(=C\c3ccc(OC(=O)c4ccco4)c(Br)c3)C(=N)N21	–	–	–	35
CCOC(=O)c1c(NC(=O)CC2Sc3ccc(C(F)(F)F)cc3NC2=O)sc(C)c1C (centres undefined)	–	–	–	–
CS(=O)(=O)c1ccc(Cl)c(NC(=O)CCN2C(=O)NC3(CCCC3)C2=O)c1	–	–	·	–
CCCc1ccc(OCc2ccc(C(=O)N3CCSCC3)o2)cc1	·	–	–	–
COC(=O)c1c(NC(=O)CC2Nc3ccccc3NC2=O)sc(C)c1C (centres undefined)	–	–	–	44.9
CCCCN(CCCC)c1nc2ccccc2nc1C(C#N)C(=O)NCCCOC (centres undefined)	–	98.8	–	–
Cc1ccc(/C=c2\sc3nc(-c4ccco4)nn3c2=O)o1	–	43	–	–
COc1ccccc1C(O)c1ncc(-c2cccc(C(F)(F)F)c2)[nH]1 (centres undefined)	·	–	·	–
CC1(C)CC2(CC(c3ccccc3F)c3ccc(O)c(O)c3O2)NC(=S)N1 (centres undefined)	175	–	–	–
O=C(NCc1ccc(OC(F)(F)F)cc1)c1cccc2c1C(=O)c1ccc(N3CCCC3)cc1S2(=O)=O	–	84.7	·	–
COc1ccc(C(=O)NNC(=O)c2ccncc2)cc1	65.4	–	–	–
COC(=O)c1[nH]nc(-c2ccccc2)c1-c1ccccc1	54.1	–	–	–
NC(N)=N/N=C/c1ccc(OCc2ccccc2)c(OCc2ccccc2)c1	79	–	–	–
COc1ccc(Cn2c(C)nc3c(c2=O)c2nc4ccccc4nc2n3Cc2ccco2)cc1	–	45	·	–
CCc1nnc(NS(=O)(=O)c2ccc(NS(=O)(=O)c3ccccc3[N+](=O)[O-])cc2)s1	–	–	–	–
Clc1cccc(Cl)c1C[n+]1cccc2ccccc21	–	–	–	–
COc1cc(-c2c(C#N)c(N)nc3[nH]c(=S)[nH]c(=O)c23)ccc1O	–	–	–	–
Cc1c(-c2ccc(F)cc2)nc(N)c(C#N)c1-c1ccco1	–	–	–	39.1
Cc1ccc(/C=C2\C(=O)ON=C2c2ccccc2)o1	–	–	–	–
COc1cccc(/C=C2\SC(=S)N(NC(=O)c3ccncc3)C2=O)c1	–	–	–	–
O=C(Nc1cc(Cl)ccc1-n1cncn1)C1CC1	–	–	–	–
COc1cc(NC(C)CCCNC(C)C)c2ncccc2c1OC (centres undefined)	–	–	·	–
CC(=O)/C(=N/Nc1ccccc1)Sc1nnc(C(O)c2ccccc2)n1-c1ccccc1 (centres undefined)	57	–	–	–
O=C1/C(=C/c2cccnc2)CCC/C1=C\c1cccnc1	·	·	–	·
SMILES	Rtt109 HAT inh	CSN deneddyl inh	TPT1 inh	HNF4A DNA FP
COc1ccc(-c2csc3nc(-c4ccc(C)cc4)oc(=O)c23)cc1OC	–	–	–	48
O=C(O)c1cc(S(=O)(=O)N2CCN(C(c3ccccc3)c3ccccc3)CC2)ccc1Cl	–	–	–	–
CC(=O)N1c2ccc(S(=O)(=O)NCCC(=O)NCCc3cccc(C)c3)cc2CC1C (centres undefined)	–	–	–	–
N#Cc1c(NC(=O)c2ccccc2Cl)n(Cc2ccccc2)c2nc3ccccc3nc12	–	74	–	73
COc1ccc(C(=O)COC(=O)c2nc3nccc(C)n3n2)cc1F	–	–	·	–
CC(C)NC(=O)c1sc2nc3c(c(-c4cccs4)c2c1N)CN(C)CC3	–	–	–	–
Fc1cc(Cl)cc2ccc(-c3ccccc3)nc12	·	103.3	·	–
Cc1oc(-c2ccc(Cl)cc2)cc1-c1nn2c(-c3ccoc3C)nnc2s1	–	35.5	–	–
CC(=O)Nc1ccc(NC(=O)c2nc(S(=O)(=O)Cc3ccccc3)ncc2Cl)cc1	113.3	–	–	–
Cc1cc(O)c(C(=O)/C=C/c2ccccc2)c(=O)o1	–	–	·	–
c1ccc(CNc2c3c(nc4ncnn24)CCC3)cc1	–	–	–	63
CCc1nc2c(OCC=C(C)C)cccn2c1N(C)C(=O)c1ccc(OC)cc1	·	–	·	–
